Assay results published in ChEMBL document CHEMBL3763044, “Pyridoxine hydroxamic acids as novel HIV-integrase inhibitors” (Bioorg Med Chem Lett, 2016).

How the values were obtained:
[1] = Cytotoxicity against human MT4 cells; format: cell-based
Summary of the method: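 Cytotoxicity measured in MT-4 cells in parallel with the 7-day multi-cycle antiviral assay. CC50 is the mean of at least three experiments.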

[2] = Inhibition of HIV integrase strand transfer activity; parameters: species or system Human immunodeficiency virus
Summary of the method: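 Strand-transfer assay on purified integrase using 3'-processed oligonucleotides. % inhibition = [1 − (sample counts/mean positive control)] × 100, plotted against log molar concentration. IC50 is taken from a sigmoidal dose-response fit with variable slope and is the mean of at least three experiments.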

[3] = test system: Human immunodeficiency virus 1; test: Antiviral activity against luciferase-bearing envelope-defective HIV-1 NL4-3 pseudotype virus infected in human MT4 cells co-infected with HIV1 HXBc2 envelope by single cycle infection assay; format: functional, organism-based; details: Human immunodeficiency virus 1, NL4-3, MT4
Summary of the method: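 Single-cycle infection of MT-4 cells with a luciferase-bearing env-defective NL-4.3 virus pseudotyped with HIV-1 env (HXBc2), read by luciferase. EC50 is the mean of at least three experiments.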

[4] = Plasma concentration in rat at 50 mg/kg after 18 hrs; format: ADME, organism-based
Summary of the method: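 Female Sprague-Dawley rats (8) given 50 mg/kg orally, with blood collected at 7 time points after dosing.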

[5] = target: Human immunodeficiency virus type 1 integrase (Human immunodeficiency virus 1, UniProt Q7ZJM1, N155H); test: Inhibition of HIV integrase N155H mutant
Human immunodeficiency virus type 1 integrase, sequence (Q7ZJM1 entry or part of it N155H): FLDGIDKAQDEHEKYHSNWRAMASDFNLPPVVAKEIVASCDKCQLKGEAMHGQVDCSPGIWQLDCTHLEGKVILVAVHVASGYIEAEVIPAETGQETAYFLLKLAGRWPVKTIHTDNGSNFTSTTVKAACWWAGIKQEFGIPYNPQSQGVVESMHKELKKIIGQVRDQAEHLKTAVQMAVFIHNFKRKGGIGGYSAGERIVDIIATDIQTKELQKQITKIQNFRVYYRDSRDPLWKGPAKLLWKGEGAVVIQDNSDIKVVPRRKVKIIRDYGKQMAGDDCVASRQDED

[6] = test system: Human immunodeficiency virus; test: Ratio of EC90 for HIV integrase assessed as accumulation of 2-LTR to IC50 for HIV integrase strand transfer activity
Salmonella typhimurium = test: Mutagenicity in Salmonella typhimurium by Ames test; format: toxicity, organism-based; details: salmonella enterica subsp. enterica serovar typhimurium
[7] = test system: Human immunodeficiency virus; test: Ratio of EC50 for HIV integrase assessed as accumulation of 2-LTR to IC50 for HIV integrase strand transfer activity
[8] = Half life in Sprague-Dawley rat at 5 mg/kg, iv and 50 mg/kg, po by LC/MS/MS analysis; format: ADME, organism-based; details: in vivo
Summary of the method: (§1)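 Female Sprague-Dawley rats randomly assigned to two groups: 13 rats dosed 5 mg/kg intravenously, 8 rats dosed 50 mg/kg orally. Blood collected at 7 time points after dosing. Bioavailability taken over 24 h.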

[9] = Oral bioavailability in Sprague-Dawley rat at 50 mg/kg after 24 hrs by LC/MS/MS analysis; format: ADME, organism-based; details: in vivo; summary of the method: as §1
[10] = Lipophilicity Log P of the compound; format: physicochemical; details: octanol/water
[11] = Plasma protein binding in rat by Rapid Equilibrium Dialysis method; format: ADME, cell-free; details: read-out: PPB (converted)
Summary of the method: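 Protein binding measured by rapid equilibrium dialysis.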

[12] = Inhibition of […] reverse transcriptase
[13] = target: RNA-directed RNA polymerase (Hepacivirus hominis, UniProt O39930); test: Inhibition of HCV RNA polymerase
RNA-directed RNA polymerase, sequence (O39930 whole entry): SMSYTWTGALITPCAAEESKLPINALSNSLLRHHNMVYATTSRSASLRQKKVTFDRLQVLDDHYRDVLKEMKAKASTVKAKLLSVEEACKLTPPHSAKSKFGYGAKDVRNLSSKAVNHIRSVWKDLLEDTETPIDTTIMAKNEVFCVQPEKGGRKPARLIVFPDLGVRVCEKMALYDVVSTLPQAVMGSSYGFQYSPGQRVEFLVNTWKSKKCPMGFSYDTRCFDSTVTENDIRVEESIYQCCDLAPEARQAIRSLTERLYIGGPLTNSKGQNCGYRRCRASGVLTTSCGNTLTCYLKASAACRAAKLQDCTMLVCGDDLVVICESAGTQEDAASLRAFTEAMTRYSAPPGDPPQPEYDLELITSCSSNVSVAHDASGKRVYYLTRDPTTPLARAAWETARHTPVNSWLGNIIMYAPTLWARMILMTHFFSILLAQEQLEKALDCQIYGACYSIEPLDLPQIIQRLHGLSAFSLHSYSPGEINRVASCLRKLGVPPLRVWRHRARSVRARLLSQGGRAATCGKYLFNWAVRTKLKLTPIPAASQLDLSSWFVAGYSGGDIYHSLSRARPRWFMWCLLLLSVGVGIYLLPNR

[14] = Therapeutic index, ratio of CC50 for human MT4 cells to EC50 for luciferase-bearing envelope-defective HIV-1 NL4-3 pseudotype virus infected in human MT4 cells co-infected with HIV1 HXBc2 envelope; format: cell-based; details: read-out: Ratio CC50/EC50
[15] = test system: Human immunodeficiency virus 1; test: Antiviral activity against luciferase-bearing envelope-defective HIV-1 NL4-3 pseudotype virus infected in human MT4 cells co-infected with HIV1 HXBc2 envelope after 7 days by multi-cycle assay; format: functional, organism-based; details: Human immunodeficiency virus 1, NL4-3, MT4, 168 h
Summary of the method: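 Multi-cycle antiviral assay run for 7 days in MT-4 cells, in parallel with the cytotoxicity assay. EC50 is the mean of at least three experiments.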

Row | SMILES | CC50 [1] | IC50 [2] | EC50 [3] | further results
1 | O=C(NCCc1ccc(F)cc1)c1cnc(C(=O)NO)c(O)c1CO | 23000 nM | 2300 nM | 2000 nM | –
2 | O=C(NO)c1ncc(CNCc2ccc(F)cc2)c(CO)c1O | 20000 nM | 550 nM | 695 nM | –
3 | O=C(Nc1cnc(C(=O)NO)c(O)c1CO)c1ccc(F)cc1 | 50000 nM | 300 nM | 6300 nM | –
4 | Cc1ccc(CC(=O)Nc2cnc(C(=O)NO)c(O)c2CO)cc1 | 32000 nM | – | 4500 nM | –
5 | O=C(NO)c1ncc(/C=C/c2ccc(F)cc2)c(CO)c1O | 50000 nM | > 100000 nM | > 10000 nM | –
6 | O=C(NO)c1ncc(CNc2ccc(F)cc2)c(CO)c1O | 50000 nM | 25 nM | 20 nM | –
7 | O=C(CC1CCCCC1)Nc1cnc(C(=O)NO)c(O)c1CO | 50000 nM | – | 11000 nM | –
8 | O=C(Cc1ccc(F)c(Cl)c1)Nc1cnc(C(=O)NO)c(O)c1CO | 22000 nM | 29 nM | 25 nM | concentration at 18 h [4]: > 25 nM; EC50 [5]: > 300 nM; Ratio [6]: 10; Activity (Salmonella typhimurium): Non-toxic; Ratio [7]: 7; half-life [8]: 43.8 min; bioavailability [9]: 25%; logP [10]: 0.6; fraction unbound [11]: 0.11; EC50 [12]: > 50000 nM; EC50 [13]: > 50000 nM; selectivity ratio [14]: > 1000; EC50 [15]: 128 nM
9 | O=C(NO)c1ncc(COc2ccc(F)cc2)c(CO)c1O | 27000 nM | 41 nM | 7 nM | –
10 | O=C(NO)c1ncc(CS(=O)(=O)c2ccc(F)cc2)c(CO)c1O | 50000 nM | 10000 nM | 9300 nM | –
11 | O=C(Cc1ccc(F)c(F)c1)Nc1cnc(C(=O)NO)c(O)c1CO | 51000 nM | – | 100 nM | –
12 | O=C(NO)c1ncc(CCCc2ccc(F)cc2)c(CO)c1O | 2000 nM | 550 nM | 500 nM | –
13 | O=C(NO)c1ncc(CSc2ccc(F)cc2)c(CO)c1O | – | 250 nM | – | –
14 | O=C(Cc1ccc(Cl)c(Cl)c1)Nc1cnc(C(=O)NO)c(O)c1CO | 50000 nM | – | 40 nM | –
15 | O=C(NO)c1ncc(COCc2ccc(F)cc2)c(CO)c1O | 11000 nM | 80 nM | 15 nM | –
16 | O=C(NO)c1ncc(CCc2ccc(F)cc2)c(CO)c1O | 21000 nM | 327 nM | 76 nM | –
17 | O=C(Cc1ccc2c(c1)OCO2)Nc1cnc(C(=O)NO)c(O)c1CO | 50000 nM | – | 1860 nM | –
18 | O=C(NO)c1ncc(CS(=O)(=O)Cc2ccc(F)cc2)c(CO)c1O | 16000 nM | 2300 nM | 4350 nM | –
19 | O=C(Cc1ccccc1)Nc1cnc(C(=O)NO)c(O)c1CO | 54000 nM | – | 100 nM | –
20 | O=C(Nc1ccc(F)cc1)c1cnc(C(=O)NO)c(O)c1CO | 50000 nM | 328 nM | 40 nM | –
21 | COc1ccc(CC(=O)Nc2cnc(C(=O)NO)c(O)c2CO)cc1 | 25000 nM | – | 1500 nM | –
22 | O=C(Cc1cc(F)cc(F)c1)Nc1cnc(C(=O)NO)c(O)c1CO | 31000 nM | – | 400 nM | –
